Measured values reported in paper PMC5221563 (Molecular cancer therapeutics, 2016).
Read-outs that look alike come from different tables or passages of the source.

Key:
L3.6pl cells [1] = assay: Annexin V FITC apoptosis, combination treatment; assay type: cell-based; details: combination with gemcitabine or oxaliplatin, 96 hrs
Outline: (§1)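 Human PDAC cells plated at 50,000 per well in six-well plates. After 24 hrs, exposed for 96 hrs to test compound, gemcitabine, oxaliplatin, or test compound plus either drug. Cells trypsinized; equal numbers stained with Annexin V FITC and propidium iodide per kit protocol. Analysed by flow cytometry.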

L3.6pl cells [2] = assay: MTT isobologram synergy analysis; assay type: cell-based; details: 72 hrs
Outline: (§2)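 Cells at 5,000 per well in 96-well plates were treated after 24 hrs with test compound (60, 120 or 180 nM), a chemotherapy partner, or both for 72 hrs. The MTT read-out used 5 mg/mL reagent for 2 hrs, formazan dissolved in DMSO and absorbance at 595 nm. Mean absorbance went into isobologram analysis, and the combination index was calculated.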

MiaPaCa-2 cells [3] = assay: MTT isobologram synergy analysis; assay type: cell-based, human; details: MiaPaCa-2, KPT-9274 (60, 120 or 180 nM) with oxaliplatin (2, 4 or 8 μM), 72 hrs
Outline: as §2

MiaPaCa-2 cells [4] = assay: Clonogenic assay, combination treatment; assay type: cell-based, human; details: MiaPaCa-2, combination with gemcitabine or oxaliplatin
Outline: (§3)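 Cells were seeded at 50,000 per well in six-well plates and allowed to attach for 24 hrs. They were then exposed for 72 hrs to test compound, gemcitabine, oxaliplatin or a combination. Afterwards, 1,000 cells per condition were re-seeded in 100 mm dishes and grown. Colonies were stained, counted and photographed.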

[5] = system: PAK4, p-PAK4, cyclin D1, p-PAK2 in MiaPaCa-2 cells; assay: Western blot of PAK4 and related signaling; assay type: cell-based, human
Outline: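 MiaPaCa-2 cells (1×10^6 per 100 mm dish, ~50% confluent) were exposed to test compound for 72 hrs. Protein was extracted and western blotted, and blots were probed for p-PAK4 and p-PAK2 with β-actin as the loading control. Blots are representative of two independent experiments.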

[6] = target: PAK4-vimentin interaction (Homo sapiens, UniProt O96013); assay: Co-immunoprecipitation of PAK4 and vimentin; assay type: cell-based; details: vs control treatment
Outline: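 Lysates (200 micro gram protein) from control or test-compound-treated cells were immunoprecipitated with PAK4 or vimentin antibodies. The immunoprecipitates were resolved on a 10% gel, western blotted and probed with anti-PAK4 or anti-vimentin antibodies, with loading and internal controls. Two independent experiments were run.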

[7] = system: PARP cleavage in MiaPaCa-2 cells; assay: Western blot for PARP cleavage; assay type: cell-based, human; details: 72 hrs
Outline: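 1×10^6 MiaPaCa-2 cells were grown overnight in 100 mm dishes to ~50% confluence. They were exposed to the indicated test compound concentrations for 72 hrs. Protein was extracted, separated by SDS-PAGE and western blotted with a PARP antibody, using β-actin as the loading control.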

L3.6pl cells [8] = assay: Clonogenic assay, combination treatment; assay type: cell-based; details: combination with gemcitabine or oxaliplatin
Outline: as §3

multi-drug transporters [9] = assay: Multi-drug transporter substrate status; assay type: in vitro ADME; details: data not shown
[10] = system: p-PAK4 and group I PAKs in DU-145 prostate cancer cell line; assay: PAK isoform phosphorylation in DU-145 cells; assay type: cell-based; details: sub-IC50 amount
AsPC-1 tumors = assay: AsPC-1 subcutaneous xenograft; assay type: in vivo, ICR-SCID mice; details: KPT-9274 single agent, p < 0.05
MiaPaCa-2 cells [11] = assay: Annexin V FITC apoptosis, combination treatment; assay type: cell-based, human; details: MiaPaCa-2, combination with gemcitabine or oxaliplatin, 96 hrs
Outline: as §1

L3.6pl PDAC tumors = assay: L3.6pl subcutaneous xenograft; assay type: in vivo
Outline: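 Four-week-old female ICR-SCID mice: 10 per group were trocared bilaterally s.c. with ~50 mg L3.6pl tumor fragments, then randomised. Treatment was diluent or test compound 140 mg/kg i.v., 5 times per week for 4 weeks. At day 21 the control arm got 140 mg/kg i.v. once daily, 5 days a week, for one more week. Tumor weight, body weight and side effects were tracked; excised tumors were H&E stained.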

Tolerability in mice = assay type: in vivo; details: 200 mg/kg daily administered either intravenously or orally
[12] = system: CD44+/CD133+/EpCAM+ MiaPaCa-2 CSC tumors; assay: MiaPaCa-2 CSC subcutaneous xenograft; assay type: in vivo, ICR-SCID mice
Outline: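 CD44+/CD133+/EpCAM+ MiaPaCa-2 cells, isolated by FACS, were kept in serum-free sphere medium (1:1 DMEM/F-12K with B27 and N2). 1×10^6 cells were implanted subcutaneously on both flanks of 4-week-old female ICR-SCID mice. Growth was confirmed in one mouse after 2–3 weeks. Tumor-bearing mice were then randomized into 2 groups of 6: vehicle control or treatment.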

PAK4 = PAK4 (Homo sapiens, UniProt O96013); details: cited from earlier work
[13] = clinical trial NCT00932126; cited from earlier work
multi-drug transporters [14] = details: cited from earlier work
[15] = 140 mg/kg IV, 5 days per week, SCID mice

Chain of PAK4 (O96013 whole entry): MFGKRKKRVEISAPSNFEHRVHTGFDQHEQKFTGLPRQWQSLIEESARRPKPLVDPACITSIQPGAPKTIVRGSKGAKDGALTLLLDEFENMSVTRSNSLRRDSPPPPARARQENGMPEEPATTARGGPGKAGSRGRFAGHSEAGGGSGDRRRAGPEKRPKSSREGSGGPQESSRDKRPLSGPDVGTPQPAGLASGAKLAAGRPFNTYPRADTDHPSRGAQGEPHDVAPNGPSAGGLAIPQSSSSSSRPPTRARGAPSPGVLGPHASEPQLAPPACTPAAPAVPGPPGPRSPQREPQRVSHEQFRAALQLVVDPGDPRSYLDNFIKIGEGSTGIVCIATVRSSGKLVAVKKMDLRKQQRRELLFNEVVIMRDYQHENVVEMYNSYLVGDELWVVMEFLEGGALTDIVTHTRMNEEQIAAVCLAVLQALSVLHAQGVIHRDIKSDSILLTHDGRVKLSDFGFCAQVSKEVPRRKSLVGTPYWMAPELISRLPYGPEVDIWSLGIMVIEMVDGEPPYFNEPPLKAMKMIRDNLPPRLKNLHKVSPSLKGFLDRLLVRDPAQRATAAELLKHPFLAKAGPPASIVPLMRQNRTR
Chain of PAK4-vimentin interaction (O96013 whole entry): as above

SMILES: Nc1ccc(/C=C/C(=O)NCc2cc3cc(-c4ccc(C(=O)N5CCC(F)(F)CC5)cc4)cc(-c4ccc(F)cc4)c3o2)cn1 [KPT-9274]
- apoptosis, combination vs either single agent alone (L3.6pl cells [1]): statistically significant enhancement in apoptosis
- combination index (CI) (L3.6pl cells [2]; KPT-9274 (60, 120 or 180 nM) with gemcitabine (10, 20 or 40 nM)): < 1
- combination index (CI) (L3.6pl cells [2]; KPT-9274 (60, 120 or 180 nM) with oxaliplatin (2, 4 or 8 μM)): < 1
- combination index (CI) (MiaPaCa-2 cells [3]): < 1
- colony formation, combination vs single agents alone (MiaPaCa-2 cells [4]): inhibition of colony formation
- p-PAK2 level (western blot) [5]: without effecting
- p-PAK4 level (western blot) [5]: reduced
- PAK4-vimentin interaction (co-immunoprecipitation) [6]: disruption of PAK4-vimentin interaction
- PARP cleavage (western blot) [7]: significant PARP cleavage
- colony formation, combination vs single agents alone (L3.6pl cells [8]): inhibition of colony formation
- substrate of the multi-drug transporters (multi-drug transporters [9]): not a substrate of the multi-drug transporters
- p-PAK4 versus group I PAKs [10]: selective inhibition of p-PAK4 sparing other group I PAKs
- tumor growth, AsPC-1 xenograft (AsPC-1 tumors): statistically significant inhibition of tumor growth
- apoptosis, combination vs either single agent alone (MiaPaCa-2 cells [11]): statistically significant enhancement in apoptosis
- effect on large established tumors (control group, mean tumor 1500 mg) (L3.6pl PDAC tumors; 140 mg/kg IV per day from day 21, 3 doses): regress large established tumors
- anti-tumor activity on L3.6pl tumors (L3.6pl PDAC tumors; [15]): completely eliminated
- outward signs of toxicity, body weight loss (L3.6pl PDAC tumors; [15]): did not see any outward signs of toxicity, body weight loss
- tolerability in mice (Tolerability in mice): well tolerated
- suppression of CSC tumors ([12]; 140 mg/kg once daily i.v.): almost complete suppression of CSC tumors

SMILES: COc1nc(NCCc2c[nH]c3ccccc23)nc(Nc2ccc3[nH]ncc3c2)n1 [KY-04031]
- binding affinity towards PAK4 (PAK4): very low binding affinity

SMILES: Cc1nc(Nc2n[nH]c3c2CN(C(=O)N[C@H](CN(C)C)c2ccccc2)C3(C)C)c2sccc2n1 [PF-03758309]
- human bioavailability [13]: < 1%
- substrate of the multi-drug transporters (multi-drug transporters [14]): substrate of the multi-drug transporters

SMILES: Nc1ccn([C@@H]2O[C@H](CO)[C@@H](O)C2(F)F)c(=O)n1 [gemcitabine, reference compound]
- response of CSC tumors ([12]; 50 mg/kg i.p.): do not respond
